What was measured:
[1] = melting temperature; fluorescence melt of hairpins on a sequencing array, two-state fit, raised by 9.35 °C to match UV melts; conditions: sodium 0.088 M
Outline: (§1)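 Hairpins were imaged by Cy3 fluorescence on a sequenced MiSeq flow cell with annealed Cy3 and quencher oligos, in 50 mM Na-HEPES pH 8.0, 25 mM NaCl, in 2.5 °C steps up to 60 °C. Bootstrapped two-state fits of normalised signals gave melting temperature and folding enthalpy. Four replicates were combined by inverse variance, and fitted temperatures were raised by 9.35 °C to match UV melts.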

[2] = folding enthalpy; higher = less favourable; fluorescence melt of hairpins on a sequencing array, two-state fit; conditions: sodium 0.088 M
Outline: as §1

GTTGGCGAAAGCCGAAAC ((((((....)))..)))
Tm [1]: 38.2 °C
folding enthalpy [2]: -8.56 kcal/mol

GTTGGCGAAAGCCTGAAC ((((((....)))..)))
Tm [1]: 30.9 °C
folding enthalpy [2]: -8.07 kcal/mol

GTTGGCGCGAAAGCGAAC (((..(((....))))))
Tm [1]: 45.9 °C
folding enthalpy [2]: -12.9 kcal/mol

GTTGGCGGAAACGTCAGC (.((.((....)).)).)
Tm [1]: 42.3 °C
folding enthalpy [2]: -21.6 kcal/mol

GTTGGCTCGAAAGAGAAC (((..(((....))))))
Tm [1]: 34.9 °C
folding enthalpy [2]: -17.1 kcal/mol

GTTGGGGGAAACTCCAAC (((((.(....).)))))
Tm [1]: 50.4 °C
folding enthalpy [2]: -41.2 kcal/mol

GTTGGGGGAAACTCCGAC ((.((.(....).)).))
Tm [1]: 41.6 °C
folding enthalpy [2]: -25.9 kcal/mol

GTTGGGTCGAAAGACAAC (((..(((....))))))
Tm [1]: 38.1 °C
folding enthalpy [2]: -18.2 kcal/mol

GTTGGTGGAAACACCAGC (.(((((....))))).)
Tm [1]: 50.6 °C
folding enthalpy [2]: -21.5 kcal/mol

GTTGGTGGAAACACCGAC ((.((((....)))).))
Tm [1]: 53.4 °C
folding enthalpy [2]: -39 kcal/mol

GTTGTAACGAAAGTTAAC (((..(((....))))))
Tm [1]: 37.9 °C
folding enthalpy [2]: -26.1 kcal/mol

GTTGTAGGAAACTACGAC ((.((((....)))).))
Tm [1]: 45.8 °C
folding enthalpy [2]: -26 kcal/mol

GTTGTAGGAAACTGCAAC ((((.((....)).))))
Tm [1]: 46.9 °C
folding enthalpy [2]: -17.8 kcal/mol

GTTGTCGAAAGACCCAAC ((((((....)))..)))
Tm [1]: 26.6 °C
folding enthalpy [2]: -11.1 kcal/mol

GTTGTCGAAAGACGCAAC ((((((....)))..)))
Tm [1]: 31.9 °C
folding enthalpy [2]: -9.32 kcal/mol

GTTGTCGGAAACGACAGC (.(((((....))))).)
Tm [1]: 55.7 °C
folding enthalpy [2]: -24 kcal/mol

GTTGTCGGAAACGACGAC ((.((((....)))).))
Tm [1]: 55.1 °C
folding enthalpy [2]: -24.8 kcal/mol

GTTGTGCGAAAGCAAAAC (((.(((....))).)))
Tm [1]: 48.7 °C
folding enthalpy [2]: -24 kcal/mol

GTTGTGGGAAACCACAGC (.(((((....))))).)
Tm [1]: 49.7 °C
folding enthalpy [2]: -20 kcal/mol

GTTGTGGGAAACCGCAAC ((((.((....)).))))
Tm [1]: 53.8 °C
folding enthalpy [2]: -43 kcal/mol

GTTGTGGGAAACTACAGC (.(((.(....).))).)
Tm [1]: 32 °C
folding enthalpy [2]: -16.8 kcal/mol

GTTGTGGGAAACTACGAC ((.((.(....).)).))
Tm [1]: 33.8 °C
folding enthalpy [2]: -14.3 kcal/mol

GTTGTGGGAAACTGCAAC ((((..(....)..))))
Tm [1]: 39.3 °C
folding enthalpy [2]: -12.7 kcal/mol

GTTGTTACGAAAGTAAAC (((..(((....))))))
Tm [1]: 44.2 °C
folding enthalpy [2]: -27.2 kcal/mol

GTTGTTCGAAAGAAGAAC (((.(((....))).)))
Tm [1]: 43.3 °C
folding enthalpy [2]: -27.6 kcal/mol

GTTTACCCGAAAGGGAAC (((..(((....))))))
Tm [1]: 26.8 °C
folding enthalpy [2]: -9.41 kcal/mol

GTTTACCGAAAGGTTAAC (((.(((....))).)))
Tm [1]: 43.7 °C
folding enthalpy [2]: -24.9 kcal/mol

GTTTACGAAAGTACAAC ((((((....))).)))
Tm [1]: 30.4 °C
folding enthalpy [2]: -11.9 kcal/mol

GTTTAGCGAAAGCTGAAC (((.(((....))).)))
Tm [1]: 51.3 °C
folding enthalpy [2]: -30.4 kcal/mol

GTTTAGGGAAACTTAAAC (((((.(....).)))))
Tm [1]: 35.5 °C
folding enthalpy [2]: -15.4 kcal/mol

GTTTATCGAAAGATCAAC (((.(((....))).)))
Tm [1]: 34.6 °C
folding enthalpy [2]: -22.1 kcal/mol

GTTTCACGAAAGTGTAAC (((.(((....))).)))
Tm [1]: 44.7 °C
folding enthalpy [2]: -24.6 kcal/mol

GTTTCAGGAAACCGAAAC (((((.(....).)))))
Tm [1]: 37.4 °C
folding enthalpy [2]: -30 kcal/mol

GTTTCCGAAAGGAAAAC ((((((....))).)))
Tm [1]: 45.1 °C
folding enthalpy [2]: -16.1 kcal/mol

GTTTCCGAAAGGAAAC ((((((....))))))
Tm [1]: 67.8 °C
folding enthalpy [2]: -41.3 kcal/mol

GTTTCCGAAAGGACAAC ((((((....))).)))
Tm [1]: 39.6 °C
folding enthalpy [2]: -16.6 kcal/mol

GTTTCCGAAAGGAGAAC ((((((....))).)))
Tm [1]: 34.7 °C
folding enthalpy [2]: -16.5 kcal/mol

GTTTCCGAAAGGATAAC ((((((....))).)))
Tm [1]: 37.6 °C
folding enthalpy [2]: -19.8 kcal/mol

GTTTCGACGAAAGTCAAC (((..(((....))))))
Tm [1]: 22.9 °C
folding enthalpy [2]: -9.58 kcal/mol

GTTTCGGGAAACCAAAAC ((((.((....)).))))
Tm [1]: 35.1 °C
folding enthalpy [2]: -19.6 kcal/mol

GTTTCGGGAAACCGGAAC (((.(((....))).)))
Tm [1]: 49.6 °C
folding enthalpy [2]: -35.2 kcal/mol

GTTTCGGGAAACTGAAGC (.(((.(....).))).)
Tm [1]: 37.9 °C
folding enthalpy [2]: -11.2 kcal/mol

GTTTGACGAAAGTCGAAC (((.(((....))).)))
Tm [1]: 57.8 °C
folding enthalpy [2]: -35 kcal/mol

GTTTGAGGAAACCCAAAC (((((.(....).)))))
Tm [1]: 36.8 °C
folding enthalpy [2]: -30.3 kcal/mol

GTTTGAGGAAACTCAGAC ((.((((....)))).))
Tm [1]: 39 °C
folding enthalpy [2]: -23.4 kcal/mol

GTTTGAGGAAACTTAGAC ((.(.((....)).).))
Tm [1]: 32.3 °C
folding enthalpy [2]: -13.5 kcal/mol

GTTTGCACGAAAGTGAAC (((..(((....))))))
Tm [1]: 31.2 °C
folding enthalpy [2]: -13.9 kcal/mol

GTTTGCCGAAAGGCCAAC (((.(((....))).)))
Tm [1]: 41.5 °C
folding enthalpy [2]: -20.9 kcal/mol

GTTTGCGAAAGCAATAAC ((((((....)))..)))
Tm [1]: 34.5 °C
folding enthalpy [2]: -12.6 kcal/mol

GTTTGCGAAAGCAGAAC ((((((....))).)))
Tm [1]: 44.5 °C
folding enthalpy [2]: -13.7 kcal/mol

GTTTGCGAAAGCATCAAC ((((((....)))..)))
Tm [1]: 27.2 °C
folding enthalpy [2]: -8.63 kcal/mol

GTTTGCGAAAGCATTAAC ((((((....)))..)))
Tm [1]: 27.3 °C
folding enthalpy [2]: -12.2 kcal/mol

GTTTGGCGAAAGCCCAAC (((.(((....))).)))
Tm [1]: 39.1 °C
folding enthalpy [2]: -19.1 kcal/mol

GTTTGGGGAAACCCAGAC ((.((((....)))).))
Tm [1]: 44.8 °C
folding enthalpy [2]: -26.4 kcal/mol

GTTTGGGGAAACTCAAAC (((((.(....).)))))
Tm [1]: 43.9 °C
folding enthalpy [2]: -31.7 kcal/mol

GTTTGGGGAAACTCGAAC (((.(.(....).).)))
Tm [1]: 30.8 °C
folding enthalpy [2]: -17.6 kcal/mol

GTTTGTCGAAAGACGAAC (((.(((....))).)))
Tm [1]: 53.1 °C
folding enthalpy [2]: -39 kcal/mol

GTTTGTGGAAACACAAAC (((((((....)))))))
Tm [1]: 58.4 °C
folding enthalpy [2]: -46.4 kcal/mol

GTTTGTGGAAACGCAAAC (((((.(....).)))))
Tm [1]: 48.4 °C
folding enthalpy [2]: -36.2 kcal/mol

GTTTTAACGAAAGTTAAC (((..(((....))))))
Tm [1]: 27 °C
folding enthalpy [2]: -14.7 kcal/mol

GTTTTATCGAAAGATAAC (((..(((....))))))
Tm [1]: 29.8 °C
folding enthalpy [2]: -11.4 kcal/mol

GTTTTCCCGAAAGGGAAC (((..(((....))))))
Tm [1]: 36.5 °C
folding enthalpy [2]: -10.7 kcal/mol

GTTTTCGAAAGAAACAAC ((((((....)))..)))
Tm [1]: 26.6 °C
folding enthalpy [2]: -11.7 kcal/mol

GTTTTCGAAAGAACAAC ((((((....))).)))
Tm [1]: 30.5 °C
folding enthalpy [2]: -12.2 kcal/mol

GTTTTCGAAAGAATAAC ((((((....))).)))
Tm [1]: 31.2 °C
folding enthalpy [2]: -12.9 kcal/mol

GTTTTCGCGAAAGCGAAC (((..(((....))))))
Tm [1]: 40.1 °C
folding enthalpy [2]: -8.54 kcal/mol

GTTTTCGGAAACGAAAGC (.(((((....))))).)
Tm [1]: 44.4 °C
folding enthalpy [2]: -25.9 kcal/mol

GTTTTGCCGAAAGGCAAC (((..(((....))))))
Tm [1]: 36 °C
folding enthalpy [2]: -8.44 kcal/mol

GTTTTGCGAAAGCAAAC (((.(((....))))))
Tm [1]: 46.1 °C
folding enthalpy [2]: -13.8 kcal/mol

GTTTTGGAAACAAAAC ((((((....))))))
Tm [1]: 49.3 °C
folding enthalpy [2]: -31.6 kcal/mol

GTTTTGGGAAACCAAAAC (((((((....)))))))
Tm [1]: 57.5 °C
folding enthalpy [2]: -43.5 kcal/mol

GTTTTTCCGAAAGGAAAC (((..(((....))))))
Tm [1]: 35.1 °C
folding enthalpy [2]: -13.4 kcal/mol

GTTTTTGGAAACAAGAAC (((.(((....))).)))
Tm [1]: 32.7 °C
folding enthalpy [2]: -19.6 kcal/mol

TAAGCGAAAGCTTA (((((....)))))
Tm [1]: 54.5 °C
folding enthalpy [2]: -15 kcal/mol

TACTGGAAACAGTA (((((....)))))
Tm [1]: 36.8 °C
folding enthalpy [2]: -15.8 kcal/mol

TAGGTGAAAACCTA (((((....)))))
Tm [1]: 41.1 °C
folding enthalpy [2]: -15.4 kcal/mol

TCAATGAAAATTGA (((((....)))))
Tm [1]: 25 °C
folding enthalpy [2]: -9.78 kcal/mol

TCAGGGAAACCTGA (((((....)))))
Tm [1]: 41.8 °C
folding enthalpy [2]: -22.8 kcal/mol

TCCAAGAAATTGGA (((((....)))))
Tm [1]: 31.2 °C
folding enthalpy [2]: -10.5 kcal/mol

TCCATGAAAATGGA (((((....)))))
Tm [1]: 42.2 °C
folding enthalpy [2]: -17.1 kcal/mol

TCCCTGAAAAGGGA (((((....)))))
Tm [1]: 48.3 °C
folding enthalpy [2]: -15.6 kcal/mol

TCGGGGAAACCCGA (((((....)))))
Tm [1]: 53.3 °C
folding enthalpy [2]: -22.8 kcal/mol

TGACAGAAATGTCA (((((....)))))
Tm [1]: 42.1 °C
folding enthalpy [2]: -20.1 kcal/mol

TGAGCGAAAGCTCA (((((....)))))
Tm [1]: 67.6 °C
folding enthalpy [2]: -12.8 kcal/mol

TGATTGAAAAATCA (((((....)))))
Tm [1]: 27.4 °C
folding enthalpy [2]: -10.1 kcal/mol

TGCCAGAAATGGCA (((((....)))))
Tm [1]: 55.1 °C
folding enthalpy [2]: -16.5 kcal/mol

TGCGAGAAATCGCA (((((....)))))
Tm [1]: 54.3 °C
folding enthalpy [2]: -18.2 kcal/mol

TGCTAGAAATAGCA (((((....)))))
Tm [1]: 41.2 °C
folding enthalpy [2]: -14.6 kcal/mol

TGGAGGAAACTCCA (((((....)))))
Tm [1]: 46 °C
folding enthalpy [2]: -17.4 kcal/mol

TGGCTGAAAAGCCA (((((....)))))
Tm [1]: 57.9 °C
folding enthalpy [2]: -18.4 kcal/mol

TGGGGGAAACCCCA (((((....)))))
Tm [1]: 53.5 °C
folding enthalpy [2]: -17.2 kcal/mol

TGGTTGAAAAACCA (((((....)))))
Tm [1]: 47 °C
folding enthalpy [2]: -15.1 kcal/mol

TGTACGAAAGTACA (((((....)))))
Tm [1]: 54.7 °C
folding enthalpy [2]: -14.6 kcal/mol
